This passage reports outcome, activation and potentiation results from PubChem BioAssay.

Active and inactive are the calls of the source.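 How the source made its calls, unless noted: active means potentiation averaged over duplicate wells exceeding buffer-only control mean by more than 3 SD; inactive means the rest.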

System in the first test: not listed separately
The experiment in a line: nonspecific flux increase, KCNQ1-free cells – parental CHO cells, counter-screen for KCNQ1 potentiator project (AID 493006;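 active means duplicate-averaged activation above buffer control mean plus 5 SD of those controls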;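 on activation: fluorescence ratio of max minus min over baseline after K+ and Tl+ depolarization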). To be noted: parental CHO-K1 cells, FluxOR thallium flux, at 10 µM; stronger effect = higher value. Summed up:
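Material: parental CHO-K1 cells, FluxOR dye-loaded; Also added: Potassium/thallium depolarization pulse; Schedule: overnight 37 °C plating, 90 min dye, 20 min dark compound; Signal: kinetic FluxOR fluorescence, 10 s baseline, 110 s after stimulus.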
Take `CN(CCCNC(=O)CCCOc1cc(=O)n(C)c2ccccc12)Cc1ccccc1`: the result was inactive.

In the case of `CN(C)S(=O)(=O)N1CCC(CCCC2CCN(S(=O)(=O)N(C)C)CC2)CC1`, the activation was 228% (active).

With `O=C(Nc1ccnn1C1CCN(Cc2cc3ccccc3[nH]2)CC1)C1CCOC1` (stereo unspecified), the activation is 163% (active).

For the compound `CN(C)CCCN(C(=O)CCc1ccccc1)c1nc2ccc(F)cc2s1`, the result was inactive.

With `O=C(O)CCCN1C(=O)/C(=C\c2ccc(-c3nc4ccccc4s3)o2)SC1=S`, the result was inactive.

Regarding `CCCCCCCCCC[n+]1cccc2c3ccccc3ccc21`, the activation was 245% (active).

`CC(C)NS(=O)(=O)c1ccc(NC(=O)C(C)Oc2ccc(C(=O)c3ccccc3)cc2)cc1` (stereo unspecified): the result was inactive.

Take `CCCc1nc2oc3c(NCCCN(C)C)ncnc3c2c2c1CCCC2`: the result was inactive.

With `CCCCN(CC)CCCNC(=O)c1cc2cc3ccc(C)cc3nc2o1`, the outcome was inactive.

Regarding `O=C1C=CC(=O)N1CCNc1ncc(C(F)(F)F)cc1Cl`, the result was inactive.

`Cc1ccc2c(c1)C1CN(C)CCC1N2C(=S)NC(=O)c1ccc(Br)cc1` (stereo unspecified): the activation is 170% (active).

As for `Cc1cc(C)c2c(=O)n(CC(=O)Nc3cccc(Cl)c3C)sc2n1`, the outcome was inactive.

On to `COc1cc(C2(c3ccc(O)c(OC)c3)C(=O)Nc3c(C)cc(Br)cc32)ccc1O`, for which the activation was 168% (active).

Turning to `Cc1nn(-c2cc(C(F)(F)F)ccc2Cl)c2nc(C(Cl)(Cl)Cl)[nH]c(=O)c12`, the activation is 191% (active).

Regarding `Cc1ccc(C(=O)O)cc1N=Cc1cc(Br)cc(Br)c1O`, the activation is 222% (active).

With `CCN(CC)c1ncnc2sc3c(c12)CCC3`, the outcome was inactive.

`COc1ccc(NS(=O)(=O)c2ccc3ccccc3c2)c2ncccc12`: the outcome was inactive.

On to `COc1cc(NC(=O)CSc2ncnc3sc4c(c23)CCC(C)C4)c(C(=O)O)cc1OC` (stereo unspecified), for which the activation is 450% (active).

In a further test the target is Potassium voltage-gated channel subfamily KQT member 1 (Homo sapiens) (UniProt P51787). The experiment in a line: enhancement of KCNQ1 channel thallium flux – FluxOR thallium flux, CHO cells, duplicates, confirmation (AID 493007).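 On outcome: cells depolarized by a potassium plus thallium sulfate stimulus after compound.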 To be noted: KCNQ1 cell line, FluxOR thallium flux fluorescence, at 10 µM; stronger effect = higher value, % of reference activator effect, buffer zero. A digest of the protocol: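 System: KCNQ1-expressing CHO cell line; technique: kinetic thallium influx fluorescence with FluxOR dye, 10 s baseline, 110 s post-stimulus; timing: dye 90 min then compound 20 min, both at room temperature; controls: buffer-only wells as 0% and R-L3 activator as 100%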
Chain of Potassium voltage-gated channel subfamily KQT member 1 (Homo sapiens) (P51787 whole entry, looked up): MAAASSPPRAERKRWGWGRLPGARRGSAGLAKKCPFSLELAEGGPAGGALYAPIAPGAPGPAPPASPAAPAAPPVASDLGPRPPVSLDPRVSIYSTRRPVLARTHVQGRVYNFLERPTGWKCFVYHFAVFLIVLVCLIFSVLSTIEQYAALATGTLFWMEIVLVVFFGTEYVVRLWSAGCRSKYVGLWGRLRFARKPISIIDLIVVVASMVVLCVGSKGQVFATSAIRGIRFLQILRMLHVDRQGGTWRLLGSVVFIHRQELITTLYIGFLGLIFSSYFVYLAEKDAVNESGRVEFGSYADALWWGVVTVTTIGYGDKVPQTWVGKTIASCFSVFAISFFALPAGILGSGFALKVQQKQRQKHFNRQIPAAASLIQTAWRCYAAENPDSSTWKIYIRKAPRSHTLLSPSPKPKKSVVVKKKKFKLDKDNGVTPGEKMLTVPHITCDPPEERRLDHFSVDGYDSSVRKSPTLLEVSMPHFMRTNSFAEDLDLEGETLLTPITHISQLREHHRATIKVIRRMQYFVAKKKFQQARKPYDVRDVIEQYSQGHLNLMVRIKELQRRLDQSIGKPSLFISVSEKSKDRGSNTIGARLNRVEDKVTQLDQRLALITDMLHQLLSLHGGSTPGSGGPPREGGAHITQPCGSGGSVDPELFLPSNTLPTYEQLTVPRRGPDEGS
On to `CN(CCCNC(=O)CCCOc1cc(=O)n(C)c2ccccc12)Cc1ccccc1`, for which the result was inactive.

`CN(C)S(=O)(=O)N1CCC(CCCC2CCN(S(=O)(=O)N(C)C)CC2)CC1`: the potentiation was 99.5% (active).

Regarding `O=C(Nc1ccnn1C1CCN(Cc2cc3ccccc3[nH]2)CC1)C1CCOC1` (stereo unspecified), the potentiation was 53.5% (active).

`CN(C)CCCN(C(=O)CCc1ccccc1)c1nc2ccc(F)cc2s1`: the outcome was inactive.

With `O=C(O)CCCN1C(=O)/C(=C\c2ccc(-c3nc4ccccc4s3)o2)SC1=S`, the outcome was inactive.

As for `CCCCCCCCCC[n+]1cccc2c3ccccc3ccc21`, the potentiation is 64% (active).

`CC(C)NS(=O)(=O)c1ccc(NC(=O)C(C)Oc2ccc(C(=O)c3ccccc3)cc2)cc1` (stereo unspecified): the result was inactive.

Turning to `CCCc1nc2oc3c(NCCCN(C)C)ncnc3c2c2c1CCCC2`, the outcome was inactive.

Consider `CCCCN(CC)CCCNC(=O)c1cc2cc3ccc(C)cc3nc2o1`, for which the outcome was inactive.

For `O=C1C=CC(=O)N1CCNc1ncc(C(F)(F)F)cc1Cl`, the potentiation was 77.5% (active).

With `Cc1ccc2c(c1)C1CN(C)CCC1N2C(=S)NC(=O)c1ccc(Br)cc1` (stereo unspecified), the potentiation is 41% (active).

On to `Cc1cc(C)c2c(=O)n(CC(=O)Nc3cccc(Cl)c3C)sc2n1`, for which the outcome was inactive.

Turning to `COc1cc(C2(c3ccc(O)c(OC)c3)C(=O)Nc3c(C)cc(Br)cc32)ccc1O`, the potentiation is 36.5% (active).

Take `Cc1nn(-c2cc(C(F)(F)F)ccc2Cl)c2nc(C(Cl)(Cl)Cl)[nH]c(=O)c12`: the potentiation is 52.5% (active).

For the compound `Cc1ccc(C(=O)O)cc1N=Cc1cc(Br)cc(Br)c1O`, the potentiation was 164% (active).

Consider `CCN(CC)c1ncnc2sc3c(c12)CCC3`, for which the result was inactive.

In the case of `COc1ccc(NS(=O)(=O)c2ccc3ccccc3c2)c2ncccc12`, the potentiation is 49% (active).

On to `COc1cc(NC(=O)CSc2ncnc3sc4c(c23)CCC(C)C4)c(C(=O)O)cc1OC` (stereo unspecified), for which the potentiation is 297% (active).
